Measurements as given in ChEMBL document CHEMBL1125840, “Antimalarial polyamine analogues” (J Med Chem, 1991).

Columns and labels:
Plasmodium falciparum = experiment: In vitro antimalarial activity against Plasmodium falciparum; assay type: functional, organism-based
Method in brief: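 P. falciparum clone D6 (Sierra Leone strain) grown in human O+ erythrocytes, 1% erythrocyte suspension, starting parasitemia about 0.5%. Analogues dissolved in culture medium and filter-sterilized. After 24 h of exposure, [3H]hypoxanthine (1 µCi) was added and its incorporation measured after a further 18-24 h. IC50 is the concentration (µM) inhibiting incorporation by 50%.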

Plasmodium berghei [1] = experiment: In vivo antimalarial activity against Plasmodium berghei in mice (Mus musculus) as maximum dose tolerated; assay type: functional
Method in brief: (§1)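 Peters 4-day suppression test, mice in groups of five, P. berghei given intravenously. DFMO 2% in drinking water for four nights (Mon-Thu), starting about 4-6 h after infection. Analogues given intraperitoneally at 8:30, 12:30 and 16:30 on three consecutive days (Tue-Thu). Dose reported as highest tolerated, highest tested, or giving maximum response. Cures judged as survival beyond 4 months with parasite-free Giemsa blood smears.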

Plasmodium berghei [2] = experiment: In vivo antimalarial activity against Plasmodium berghei infected mice (Mus musculus) as cures surviving after 4 months; assay type: functional
Method in brief: (§2)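 Standard 4-day suppression test: mice in groups of five infected intravenously with P. berghei; treatment began about 4-6 h after infection. Co-treatment with DFMO as 2% solution in drinking water for four nights, plus analogue given intraperitoneally three times daily (8:30, 12:30, 16:30) on three consecutive days. Cure means survival beyond 4 months with parasite-free Giemsa-stained blood smears on periodic examination.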

Plasmodium berghei [3] = experiment: In vivo antimalarial activity against Plasmodium berghei in mice (Mus musculus) as maximum dose tested; assay type: functional; method in brief: as §1
Plasmodium berghei [4] = experiment: In vivo antimalarial activity against Plasmodium berghei in mice (Mus musculus) as dose required for Emax; assay type: functional; method in brief: as §1
Plasmodium berghei [5] = experiment: In vivo antimalarial activity as increased survival (%max) against Plasmodium berghei in mice (Mus musculus); assay type: functional; method in brief: as §2

| IC50 (Plasmodium falciparum) [µM] | SMILES | also measured |
| --- | --- | --- |
| 0.5 | c1ccc(NCCCNCCCCCCCNCCCNc2ccccc2)cc1 |  |
| 5.3 | Cl.Cl.Cl.Cl.c1ccc(CNCCCNCCCCCCNCCCNCc2ccccc2)cc1 | Dose (Plasmodium berghei [3]): 30 mg/kg |
| 1800 | NCCCNCCCCCCCCNCCCN |  |
| 86 | CS(=O)(=O)c1ccc(CNCCCNCCCCCCCNCCCNCc2ccc(S(C)(=O)=O)cc2)cc1 |  |
| 3.9 | c1cc(CNCCCNCCCCCCCNCCCNCc2ccsc2)cs1 |  |
| 64 | NCCCNCCCCCCCCNCCCNCc1ccccc1 |  |
| 3.2 | c1ccc(CNCCCCNCCCCCCCNCCCCNCc2ccccc2)cc1 |  |
| > 20 | CC(N)CCNCCCCCCCNCCC(C)N (stereo unspecified) |  |
| 1.4 | c1ccc(CNCCNCCCCCCCNCCNCc2ccccc2)cc1 |  |
| 2.5 | COc1ccc(CNCCCNCCCCCCCNCCCNCc2ccc(OC)cc2)cc1 |  |
| 4.5 | c1ccc(CNCCNCCCCCCNCCNCc2ccccc2)cc1 |  |
| 1.3 | COc1ccc(CNCCCNCCCCCCCCNCCCNCc2ccc(OC)cc2)cc1 |  |
| 1.9 | c1ccc(CCNCCCNCCCCCCCNCCCNCCc2ccccc2)cc1 |  |
| 1.4 | Clc1ccc(CNCCCNCCCCCCCNCCCNCc2ccc(Cl)cc2)cc1 |  |
| 5.7 | Oc1ccc(CNCCCNCCCCCCCCNCCCNCc2ccc(O)cc2)cc1 |  |
| 1.8 | C(CCCNCCCNCC1CCCCC1)CCCNCCCNCC1CCCCC1 |  |
| 30 | CCCCNCCCNCCCCCCCCNCCCNCCCC |  |

| IC50 (Plasmodium falciparum) [µM] | SMILES | also measured |
| --- | --- | --- |
| 0.34 | c1ccc2c(CNCCCNCCCCCCCCNCCCNCc3cccc4ccccc34)cccc2c1 |  |
| 4.8 | CC(NCCCNCCCCCCCNCCCNC(C)c1ccccc1)c1ccccc1 (stereo unspecified) |  |
| 20 | CS(=O)(=O)c1ccc(CNCCCNCCCCCCCCNCCCNCc2ccc(S(C)(=O)=O)cc2)cc1 |  |
| 1.8 | CCc1ccc(CNCCCNCCCCCCCNCCCNCc2ccc(CC)cc2)cc1.Cl.Cl.Cl.Cl | Dose (Plasmodium berghei [3]): 30 mg/kg |
| 1.4 | CCc1ccc(CNCCCNCCCCCCCCNCCCNCc2ccc(CC)cc2)cc1 |  |
| 4.5 | c1csc(CNCCCNCCCCCCCNCCCNCc2cccs2)c1 |  |
| 5.3 | c1ccc(CNCCCCNCCCCCCCCNCCCCNCc2ccccc2)cc1 |  |
| 330 | NCCCNCCCCCCCNCCCNCc1ccccc1 |  |
| 3 | CSc1ccc(CNCCCNCCCCCCCNCCCNCc2ccc(SC)cc2)cc1 |  |
| 0.3 | c1ccc(CNCCNCCCCCCCCCCNCCNCc2ccccc2)cc1 |  |
| 2.6 | CC(CCNCCCCCCCNCCC(C)NCc1ccccc1)NCc1ccccc1.Cl.Cl.Cl.Cl (stereo unspecified) | Dose (Plasmodium berghei [3]): 100 mg/kg |
| 0.6 | CSc1ccc(CNCCCNCCCCCCCCNCCCNCc2ccc(SC)cc2)cc1 |  |
| 4300 | NCCCNCCCCCCCNCCCN |  |
| 0.3 | c1ccc(CCCNCCCNCCCCCCCNCCCNCCCc2ccccc2)cc1 |  |
| 0.2 | Cl.Cl.Cl.Cl.c1ccc(CNCCCNCCCCCCCCCCCCNCCCNCc2ccccc2)cc1 | Dose (Plasmodium berghei [1]): 10 mg/kg |
| 27 | Oc1ccc(CNCCCNCCCCCCCNCCCNCc2ccc(O)cc2)cc1 |  |

| SMILES | IC50 (Plasmodium falciparum) [µM] | also measured |
| --- | --- | --- |
| Cl.Cl.Cl.Cl.Clc1ccc(CNCCCNCCCCCCCCNCCCNCc2ccc(Cl)cc2)cc1 | 0.5 | Dose (Plasmodium berghei [1]): 3 mg/kg; Cured (Plasmodium berghei [2]): 60% |
| Cl.Cl.Cl.Cl.c1ccc(CNCCCNCCCCCCCCCNCCCNCc2ccccc2)cc1 | 0.7 | Dose (Plasmodium berghei [4]): 10 mg/kg; Cured (Plasmodium berghei [2]): 60% |
| Cl.Cl.Cl.Cl.c1ccc(CNCCNCCCCCCCCNCCNCc2ccccc2)cc1 | 0.3 | Max increase (Plasmodium berghei [5]): 45%; Dose (Plasmodium berghei [3]): 30 mg/kg |
| Cl.Cl.Cl.Cl.c1ccc(CNCCCNCCCCCCCNCCCNCc2ccccc2)cc1 | 3 | Dose (Plasmodium berghei [4]): 15 mg/kg; Cured (Plasmodium berghei [2]): 100% |
| Cl.Cl.Cl.Cl.c1ccc(CNCCCNCCCCCNCCCNCc2ccccc2)cc1 | 6.7 | Max increase (Plasmodium berghei [5]): 30%; Dose (Plasmodium berghei [3]): 30 mg/kg |
| Cl.Cl.Cl.Cl.c1ccc(CNCCCNCCCCNCCCNCc2ccccc2)cc1 | 14 | Max increase (Plasmodium berghei [5]): 30%; Dose (Plasmodium berghei [3]): 30 mg/kg |
| Cl.Cl.Cl.Cl.c1ccc(CNCCCNCCCCCCCCNCCCNCc2ccccc2)cc1 | 0.8 | Dose (Plasmodium berghei [4]): 10 mg/kg; Cured (Plasmodium berghei [2]): 80% |
| Cl.Cl.Cl.Cl.c1ccc(CNCCCNCCCCCCCCCCNCCCNCc2ccccc2)cc1 | 0.5 | Dose (Plasmodium berghei [1]): 3 mg/kg; Cured (Plasmodium berghei [2]): 40% |
